Tests used:
Format in all cases: functional
MOLT-4 [1] = assay: Cytotoxicity against human MOLT4 cells assessed as cell growth at 10^-8 M after 48 hrs by SRB assay; conditions: MOLT-4, 48 h, read-out: Activity
T47D [2] = assay: Cytotoxicity against human T47D cells assessed as cell growth at 10^-7 M after 48 hrs by SRB assay; conditions: read-out: Activity
COLO [3] = assay: Cytotoxicity against human COLO […] cells assessed as cell growth at 10^-5 M after 48 hrs by SRB assay; conditions: read-out: Activity
Procedure, shortened: (§1)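 NCI-60 screen: lines kept in RPMI 1640 with 5% FBS, seeded at 5000–40,000 cells/well by doubling time, preincubated 24 h at 37 °C in 5% CO2. Time-zero plates TCA-fixed at drug addition. DMSO stocks diluted in medium, 48 h exposure. Fixation in cold TCA (final 10% adherent, 16% suspension), 0.4% SRB stain, solubilised in 10 mM Tris base, A515. Percent growth computed against control and time-zero.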

[4] = Cytotoxicity against human NCI-ADR-RES cells assessed as cell growth at 10^-5 M after 48 hrs by SRB assay; conditions: read-out: Activity
A549 [5] = assay: Cytotoxicity against human A549 cells assessed as cell growth at 10^-6 M after 48 hrs by SRB assay; conditions: A549, 48 h, read-out: Activity; procedure, shortened: as §1
MDA-MB-435 = assay: Growth inhibition of human MDA-MB-435 cells after 48 hrs by SRB assay; conditions: MDA-MB-435, 48 h
Procedure, shortened: (§2)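 Adherent NCI-60 lines grown in RPMI 1640 with 5% FBS, seeded at 5000–40,000 cells/well, and preincubated 24 h at 37 °C, 5% CO2. Compound, stocked in DMSO, given either once at 10^-5 M or at five 10-fold dilutions for 48 h. Cells fixed with cold TCA (final 10%), stained with 0.4% SRB, and read at 515 nm. GI50 taken as 50% reduction in net protein increase versus time-zero and control plates.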

BT-549 = assay: Cytotoxicity against human BT549 cells assessed as cell growth at 10^-4 M after 48 hrs by SRB assay; conditions: BT-549, 48 h, read-out: Activity; procedure, shortened: as §1
U-251 = assay: Cytotoxicity against human U251 cells assessed as cell growth at 10^-8 M after 48 hrs by SRB assay; conditions: U-251, 48 h, read-out: Activity
NCI-H322M [6] = assay: Cytotoxicity against human NCI-H322M cells assessed as cell growth at 10^-4 M after 48 hrs by SRB assay; conditions: read-out: Activity
COLO [7] = assay: Growth inhibition of human COLO […] cells after 48 hrs by SRB assay
Procedure, shortened: (§3)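 Same 48 h NCI-60 five-dose SRB protocol. Adherent lines were fixed with cold TCA at 10% final; suspension lines such as CCRF-CEM were fixed with 16% final TCA. Stain was 0.4% SRB in 1% acetic acid for 10 min, solubilized in 10 mM Tris base and read at 515 nm. GI50 came from log concentration–growth curves, solving [(Ti−Tz)/(C−Tz)]×100 = 50.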

HOP-62 [8] = assay: Cytotoxicity against human HOP62 cells assessed as cell growth at 10^-5 M after 48 hrs by SRB assay; conditions: HOP-62, 48 h, read-out: Activity
Procedure, shortened: (§4)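 NCI-60 five-dose screen. Cells were grown in RPMI 1640 with 5% FBS and seeded at 5000–40,000 cells/well according to doubling time. They were pre-incubated 24 h at 37 °C in 5% CO₂, and time-zero (Tz) plates were TCA-fixed at drug addition. Five 10-fold dilutions of DMSO stock were applied for 48 h. Read-out was SRB staining, 515 nm absorbance, with percent growth calculated versus Tz and untreated control.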

NCI-H322M [9] = assay: Growth inhibition of human NCI-H322M cells after 48 hrs by SRB assay; conditions: for CC50: read-out: LC50 (the source's name); procedure, shortened: as §2
T47D [10] = assay: Growth inhibition of human T47D cells after 48 hrs by SRB assay; conditions: for CC50: read-out: LC50 (the source's name); procedure, shortened: as §2
OVCAR-5 [11] = assay: Growth inhibition of human OVCAR5 cells after 48 hrs by SRB assay; conditions: OVCAR-5, 48 h; procedure, shortened: as §2
SK-MEL-28 = assay: Cytotoxicity against human SK-MEL-28 cells assessed as cell growth at 10^-7 M after 48 hrs by SRB assay; conditions: SK-MEL-28, 48 h, read-out: Activity
NCI-H460 = assay: Cytotoxicity against human NCI-H460 cells assessed as cell growth at 10^-8 M after 48 hrs by SRB assay; conditions: NCI-H460, 48 h, read-out: Activity
NCI-H522 = assay: Cytotoxicity against human NCI-H522 cells assessed as cell growth at 10^-5 M after 48 hrs by SRB assay; conditions: NCI-H522, 48 h, read-out: Activity
SNB-19 = assay: Cytotoxicity against human SNB19 cells assessed as cell growth at 10^-8 M after 48 hrs by SRB assay; conditions: SNB-19, 48 h, read-out: Activity
UO-31 [12] = assay: Growth inhibition of human UO31 cells after 48 hrs by SRB assay; conditions: UO-31, 48 h; procedure, shortened: as §2
UO-31 [13] = assay: Cytotoxicity against human UO31 cells assessed as cell growth at 10^-7 M after 48 hrs by SRB assay; conditions: UO-31, 48 h, read-out: Activity
OVCAR-5 [14] = assay: Cytotoxicity against human OVCAR5 cells assessed as cell growth at 10^-8 M after 48 hrs by SRB assay; conditions: OVCAR-5, 48 h, read-out: Activity
M14 = assay: Cytotoxicity against human M14 cells assessed as cell growth at 10^-6 M after 48 hrs by SRB assay; conditions: M14, 48 h, read-out: Activity
COLO [15] = assay: Cytotoxicity against human COLO […] cells assessed as cell growth at 10^-6 M after 48 hrs by SRB assay; conditions: read-out: Activity; procedure, shortened: as §1
Malme-3M = assay: Cytotoxicity against human MALME-3M cells assessed as cell growth at 10^-5 M after 48 hrs by SRB assay; conditions: read-out: Activity
MOLT-4 [16] = assay: Cytotoxicity against human MOLT4 cells assessed as cell growth at 10^-4 M after 48 hrs by SRB assay; conditions: MOLT-4, 48 h, read-out: Activity
HOP-62 [17] = assay: Cytotoxicity against human HOP62 cells assessed as cell growth at 10^-8 M after 48 hrs by SRB assay; conditions: HOP-62, 48 h, read-out: Activity; procedure, shortened: as §4
KM12 = assay: Cytotoxicity against human KM12 cells assessed as cell growth at 10^-5 M after 48 hrs by SRB assay; conditions: KM12, 48 h, read-out: Activity
SF-268 = assay: Cytotoxicity against human SF268 cells assessed as cell growth at 10^-7 M after 48 hrs by SRB assay; conditions: SF-268, 48 h, read-out: Activity
A549 [18] = assay: Growth inhibition of human A549 cells after 48 hrs by SRB assay; conditions: A549, 48 h; for CC50: read-out: LC50 (the source's name); procedure, shortened: as §3

## COc1ccc(-c2nn3cc(-c4ccc(O)cc4O)nc3s2)cc1
MOLT-4 [1]
  growth at 0.01 µM: 100%
T47D [2]
  growth at 0.1 µM: 89%
COLO [3]
  growth at 10 µM: 35%
[4]
  growth at 10 µM: 15%
A549 [5]
  growth at 1 µM: 86%
MDA-MB-435
  GI50: 2610 nM
  LC50: > 100 µM
  TGI: 18.6 µM
BT-549
  growth at 100 µM: -15%
U-251
  growth at 0.01 µM: 97%
NCI-H322M [6]
  growth at 100 µM: 11%
COLO [7]
  GI50: 5.82 µM
  LC50: > 100 µM
  TGI: 36.8 µM
HOP-62 [8]
  growth at 10 µM: -33%
NCI-H322M [9]
  GI50: 3.23 µM
  TGI: > 100 µM
  CC50: > 100 µM
T47D [10]
  GI50: 1630 nM
  TGI: 5.15 µM
  CC50: > 100 µM
OVCAR-5 [11]
  GI50: 3.43 µM
  LC50: > 100 µM
  TGI: > 100 µM
SK-MEL-28
  growth at 0.1 µM: 92%
NCI-H460
  growth at 0.01 µM: 101%
NCI-H522
  growth at 10 µM: 1%
SNB-19
  growth at 0.01 µM: 93%
UO-31 [12]
  GI50: 1440 nM
  LC50: > 100 µM
  TGI: 3.97 µM
UO-31 [13]
  growth at 0.1 µM: 83%
OVCAR-5 [14]
  growth at 0.01 µM: 92%
M14
  growth at 1 µM: 81%
COLO [15]
  growth at 1 µM: 100%
Malme-3M
  growth at 10 µM: -30%
MOLT-4 [16]
  growth at 100 µM: -22%
HOP-62 [17]
  growth at 0.01 µM: 95%
KM12
  growth at 10 µM: 21%
SF-268
  growth at 0.1 µM: 96%
A549 [18]
  GI50: 2.69 µM
  TGI: > 100 µM
  CC50: > 100 µM

## COc1ccc(-c2nn3cc(-c4cccc(N)c4)nc3s2)cc1
MOLT-4 [1]
  growth at 0.01 µM: 103%
T47D [2]
  growth at 0.1 µM: 86%
COLO [3]
  growth at 10 µM: 42%
[4]
  growth at 10 µM: 31%
A549 [5]
  growth at 1 µM: 95%
MDA-MB-435
  GI50: 2580 nM
  LC50: 89.6 µM
  TGI: 14.8 µM
BT-549
  growth at 100 µM: -25%
U-251
  growth at 0.01 µM: 106%
NCI-H322M [6]
  growth at 100 µM: -3%
COLO [7]
  GI50: 7.08 µM
  LC50: 86 µM
  TGI: 26.7 µM
HOP-62 [8]
  growth at 10 µM: 15%
NCI-H322M [9]
  GI50: 7.15 µM
  TGI: 87.2 µM
  CC50: > 100 µM
T47D [10]
  GI50: 1370 nM
  TGI: 21.2 µM
  CC50: > 100 µM
OVCAR-5 [11]
  GI50: 8.54 µM
  LC50: > 100 µM
  TGI: 47.1 µM
SK-MEL-28
  growth at 0.1 µM: 95%
NCI-H460
  growth at 0.01 µM: 100%
NCI-H522
  growth at 10 µM: 13%
SNB-19
  growth at 0.01 µM: 96%
UO-31 [12]
  GI50: 1460 nM
  LC50: 63.3 µM
  TGI: 10.2 µM
UO-31 [13]
  growth at 0.1 µM: 81%
OVCAR-5 [14]
  growth at 0.01 µM: 103%
M14
  growth at 1 µM: 94%
COLO [15]
  growth at 1 µM: 94%
Malme-3M
  growth at 10 µM: -16%
MOLT-4 [16]
  growth at 100 µM: 7%
HOP-62 [17]
  growth at 0.01 µM: 97%
KM12
  growth at 10 µM: 37%
SF-268
  growth at 0.1 µM: 101%
A549 [18]
  GI50: 5.84 µM
  TGI: 27.5 µM
  CC50: > 100 µM
